Reference: ChEMBL document CHEMBL1139439, “Folate-synthesizing enzyme system as target for development of inhibitors and inhibitor combinations against Candida albicans-synthesis and biological activity of new 2,4-diaminopyrimidines and 4'-substituted 4-aminodiphenyl sulfones” (J Med Chem, 2004)

Columns and labels:
Dihydrofolate reductase [1] = target: T1, Dihydrofolate reductase (Candida albicans, UniProt P22906); assay: Inhibitory activity against cell free dihydrofolate reductase (DHFR) from Candida albicans; details: for IC50: read-out: I50
T1 sequence (P22906 whole entry): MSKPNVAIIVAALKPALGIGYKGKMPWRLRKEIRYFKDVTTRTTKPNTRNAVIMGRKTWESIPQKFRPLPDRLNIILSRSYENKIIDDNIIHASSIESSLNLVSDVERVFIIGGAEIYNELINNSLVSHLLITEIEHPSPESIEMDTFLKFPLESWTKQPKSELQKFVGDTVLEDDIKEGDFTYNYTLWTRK

Dihydrofolate reductase [2] = target: T2, Dihydrofolate reductase (Rattus norvegicus, UniProt Q920D2); assay: Inhibitory activity against cell free dihydrofolate reductase (DHFR) from rat; details: for IC50: read-out: I50
T2 sequence (Q920D2 whole entry): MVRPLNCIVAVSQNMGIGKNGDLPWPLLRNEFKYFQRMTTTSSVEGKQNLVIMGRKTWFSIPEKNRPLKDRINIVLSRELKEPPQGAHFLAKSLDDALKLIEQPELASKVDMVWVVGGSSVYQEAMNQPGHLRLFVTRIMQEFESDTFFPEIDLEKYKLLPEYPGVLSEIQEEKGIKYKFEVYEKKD

[3] = Inhibitory activity against dihydropteroic acid synthase (SYN) from Mycobacterium lufu (DDS resistant); details: read-out: I50
[4] = Inhibitory activity against dihydropteroic acid synthase (SYN) from Mycobacterium lufu (DDS sensitive); details: read-out: I50
[5] = Inhibitory activity against dihydropteroic acid synthase (SYN) from candida albicans; details: read-out: I50
How it was run: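 Partially purified SYN extract was prepared from C. albicans ATCC 11651 and incubated with sulfones at pH 8.4. Periodic samples were quenched with trichloroacetic acid, and folate formed was quantified by bioassay with folate-requiring Streptococcus faecium. I50 is the concentration giving a 50% decrease in dihydropteroic acid production versus the uninhibited control.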

[6] = Inhibitory activity against dihydropteroic acid synthase (SYN) from Escherichia coli; details: read-out: I50

| Structure (SMILES) | IC50 (Dihydrofolate reductase [1]) [µM] | IC50 (Dihydrofolate reductase [2]) [µM] | other results |
| --- | --- | --- | --- |
| COc1cc(COc2cnc(N)nc2N)ccc1OCCCc1ccccc1 | 6.13 | 58.3 | – |
| COc1ccc(CNc2cnc(N)nc2N)cc1 | 52.3 | – | I50 (Dihydrofolate reductase [2]): 146.2 uM l-1 |
| COc1ccc(CCc2cnc(N)nc2N)cc1OC | 35.4 | – | I50 (Dihydrofolate reductase [2]): 315.3 uM l-1 |
| Nc1ncc(NCc2ccc3ccccc3c2)c(N)n1 | 16.1 | 71.3 | – |
| COc1ccc(S(=O)(=O)c2ccc(N)cc2)cc1 | – | – | IC50 [3]: 9.33 µM; IC50 [4]: 7.55 µM; IC50 [5]: 9.05 µM; IC50 [6]: 128 µM |
| COC(=O)CNc1ccc(S(=O)(=O)c2ccc(N)cc2)cc1 | – | – | IC50 [3]: 2.63 µM; IC50 [4]: 2.24 µM; IC50 [5]: 1.33 µM; IC50 [6]: 101 µM |
| Nc1ncc(Cc2cccc3ccccc23)c(N)n1 | 53.5 | 29.4 | – |
| Nc1ncc(Cc2ccccc2)c(N)n1 | 90.5 | – | I50 (Dihydrofolate reductase [2]): 115.3 uM l-1 |
| Nc1ncc(CSc2ccc3ccccc3c2)c(N)n1 | 30.9 | – | I50 (Dihydrofolate reductase [2]): 110.6 uM l-1 |
| Nc1ccc(S(=O)(=O)c2ccc(C(=O)O)cc2)cc1 | – | – | IC50 [3]: 3.17 µM; IC50 [4]: 3.6 µM; IC50 [5]: 2.78 µM; IC50 [6]: 74.2 µM |
| Nc1ncc(NCc2ccccc2Cl)c(N)n1 | 6.63 | 71.5 | – |
| Nc1ncc(Cc2ccc3ccccc3c2)c(N)n1 | 4.77 | 61.2 | – |
| Cc1nc(N)nc(N)c1CCc1ccccc1 | 4.2 | 12.8 | – |
| Nc1ccc(S(=O)(=O)c2ccc(Cl)cc2)cc1 | – | – | IC50 [3]: 18.7 µM; IC50 [4]: 13 µM; IC50 [5]: 14.3 µM |
| Nc1ncc(NCc2cccc(Cl)c2)c(N)n1 | 13.9 | 49.8 | – |
| COc1ccc(CNc2cnc(N)nc2N)cc1OC | – | – | I50 (Dihydrofolate reductase [1]): 125.8 uM l-1; I50 (Dihydrofolate reductase [2]): 197.3 uM l-1 |
| Nc1ncc(CNc2ccccc2)c(N)n1 | 59.4 | – | I50 (Dihydrofolate reductase [2]): 133.1 uM l-1 |
| Cc1nc(N)nc(N)c1CCCc1ccccc1 | 9.9 | 0.82 | – |
| CC(C)(C)c1ccc(COc2cnc(N)nc2N)cc1 | 23.8 | – | I50 (Dihydrofolate reductase [2]): 106 uM l-1 |
| COc1ccc(COc2cnc(N)nc2N)cc1 | 26.1 | 99.7 | – |
| Nc1ncc(/C=C/c2ccccc2)c(N)n1 | 5.72 | – | I50 (Dihydrofolate reductase [2]): 130.6 uM l-1 |
| Nc1ncc(NCc2ccc(Cl)c(Cl)c2)c(N)n1 | 84.8 | – | I50 (Dihydrofolate reductase [2]): > 350 uM l-1 |

Further compounds by falling IC50 (Dihydrofolate reductase [1]), results first:

| IC50 (Dihydrofolate reductase [1]) [µM] | IC50 (Dihydrofolate reductase [2]) [µM] | Structure (SMILES) | other results |
| --- | --- | --- | --- |
| 3.72 | 56.7 | Nc1ncc(OCc2ccc(Cl)c(Cl)c2)c(N)n1 | – |
| 3.37 | 39.9 | Nc1ncc(CCc2ccccc2)c(N)n1 | – |
| 3.1 | 2.57 | Nc1ncc(OCc2c(Cl)cccc2Cl)c(N)n1 | – |
| 2.81 | 39.4 | Nc1ncc(OCc2ccc(OCc3ccccc3)cc2)c(N)n1 | – |
| 1.85 | 3.36 | Cc1nc(N)nc(N)c1Cc1ccccc1 | – |
| 1.39 | 5.9 | Nc1ncc(NCc2cccc3ccccc23)c(N)n1 | – |
| 1.34 | 4.58 | Cc1nc(N)nc(N)c1OCc1ccc(Cl)c(Cl)c1 | – |
| 1.24 | 10.1 | Nc1ncc(OCc2ccccc2)c(N)n1 | – |
| 0.97 | – | COc1cc(Cc2cnc(N)nc2N)cc(OC)c1OCCCNc1ccc(N(C)C)cc1 | – |
| 0.73 | 3.53 | Nc1ncc(OCc2ccccc2Cl)c(N)n1 | – |
| 0.619 | 15.7 | Nc1ncc(OCc2ccc(OCCCN3C(=O)c4ccccc4C3=O)cc2)c(N)n1 | – |
| 0.581 | 1.72 | Cc1ccc(S(=O)(=O)NCCCCOc2ccc(Cc3cnc(N)nc3N)cc2)cc1 | – |
| 0.538 | 4.53 | COc1cc(COc2cnc(N)nc2N)ccc1OCCCNS(=O)(=O)c1ccc(C)cc1 | – |
| 0.49 | 2.82 | Nc1ncc(OCc2ccc(Br)c3ccccc23)c(N)n1 | – |
| 0.435 | 4.43 | Cc1ccc(S(=O)(=O)NCCCOc2ccc(COc3cnc(N)nc3N)cc2)cc1 | – |
| 0.078 | 6.07 | Nc1ncc(OCc2ccc(OCCCCN3C(=O)c4ccccc4C3=O)cc2)c(N)n1 | – |
| 0.047 | 3.64 | Nc1ncc(Cc2ccc(OCCCCN3C(=O)c4ccccc4C3=O)cc2)c(N)n1 | – |
